These results are taken from the EternaBench riboswitch data.

The data set has as its system MS2 coat protein. The data set can be described thus: apparent Kd, MS2 coat protein; higher = weaker binding; RNA-MaP array; FMN 200 µM where present. The essentials:
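The titrant was SNAP-549-labelled MS2 coat protein, run from 0.7 or 1.5 nM in doubling steps to 3 µM. It was applied to designs transcribed by stalled E. coli RNA polymerase on Illumina sequencing-chip clusters, without ligand first and then with constant ligand, in 100 mM Tris-HCl pH 7.5, 80 mM KCl, 4 mM MgCl2, BSA, DTT, yeast tRNA and Tween-20. The apparent Kd is the median of filtered per-cluster binding-curve fits, with green signal normalised to red-channel RNA signal and control-cluster median Fmax.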

[1] abbreviates: designed as: OFF switch for flavin mononucleotide, no ligand.
Where [2] appears, read: ligand present: flavin mononucleotide, designed as: OFF switch for flavin mononucleotide.
[3] abbreviates: designed as: ON switch for flavin mononucleotide, no ligand.
Setting [4] is: ligand present: flavin mononucleotide, designed as: ON switch for flavin mononucleotide.

With “UACCUGAGGCAAAGCUUUAGGUAUACAUGAGGAUCACCCAUGUAGGAUAUGGUAGGCUUUGCUUACCAGAAGGACAUGUAAAUU”, the apparent Kd (commonly a dissociation constant that holds for the conditions of the assay) under setting [1] came to 0.0205 µM and the “apparent Kd” value under setting [2] amounted to 0.0678 µM.
Taken in the same sequence, the figures for “AAGAAGGACGCAGGAUAUCCAGGACCUCCCGCAGGAGAAGGGCGAGACAUGAGGAUCACCCAUACAUGAGGAUCACCCAUGUAA” were 0.0204 µM and 0.0223 µM.
Taken in the same sequence, the figures for “GCUGACGAUGUAGGAUAUCAGUAUAAUAAAUACUGAGAAGGACAUGAGGAUCACCCAUGUAAUAAACGUCAGCAGAGGAAACUC” were 0.0162 µM and 0.0226 µM.
“GUAAAGUGAGGAUAUGGUAAAUUAAUUAUUUAGUAAUUAAUCCAGAAGGCACAUGAGGAUCACCCAUGUAAAUG”: the “apparent Kd” value is, setting by setting: under setting [1], 0.0307 µM; under setting [2], 0.0514 µM.
Take “GGUAUCUCCCGUGAGGAUAUGCGGCGUAGAACAUGAGGAUCACCCAUGUCCUUCGAAUGGGUUACGCAGAAGGCACGACGGUACC”: the “apparent Kd” value is, setting by setting: under setting [3], 0.0333 µM; under setting [4], 0.0185 µM.
Take “UGGUACUAGGGAGGAUAUGGGAAGAUACAUGAGGAUCACCCAUGUUUAAGAAUGCCGAAAGGCAACUAGAAGGCCCUAGUACCU”: the “apparent Kd” value reads like this: under setting [3], 0.43 µM; under setting [4], 0.0199 µM.
On to “GGAUGUAAGGAGAAGGGCUACUGGUUGAAACCUGCGGCCUCUGGAACAUGAGGAUCACCCAUGUAGCAGGAUAUCCUUGCGUGA”, for which the “apparent Kd” value was 0.129 µM under setting [1] and 0.0463 µM under setting [2].
Consider “AAAAAGUGAGGAUAUACGAGGAGAAACAACAAACAAACAAAACAUGAGGAUCACCCAUGUAGAAGGCACAAAAA”, for which the “apparent Kd” value reads like this: under setting [1], 0.0211 µM; under setting [2], 0.0262 µM.
Regarding “UUGGACGUCGUAGGAUAUGUAGGAUAUUCCUACAUGAGGAUCACCCAUGUUGCCAUGGAAGAAGGACAGAAGGACGAUGUCCAU”, the “apparent Kd” value reads like this: under setting [3], 0.253 µM; under setting [4], 0.00448 µM.
On to “CAAUUUAUAGCAGGAUAUACAAUACAAUGAUUAGUAGAAGGGUUUAAUACAUGAGGAUCACCCAUGUCAUGUGUCAUAAUAACC”, for which the “apparent Kd” value runs as follows: under setting [1], 0.0312 µM; under setting [2], 0.0235 µM.
Turning to “UUUAAUUUAAUUAAGAUCACAUGAGGAUCACCCAUGUAAUUAUAGGAUAUCAGCUCGAAUAGAGCUGAGAAGGAUAAUUACAUA”, the “apparent Kd” value turned out to be 0.0895 µM under setting [1] and 0.0577 µM under setting [2].
In the case of “CAAUUGGCACAGAAGGGUGACAUGAGGAUCACCCAUGUAGCGUGGCACUCAGGAGGAACCACGCCACAGGAUAUGUGCCGGCAC”, the “apparent Kd” value by setting is: under setting [3], 0.0885 µM; under setting [4], 0.0868 µM.
In the case of “UUCACCUUAUUUUACAUGAGGAUCACCCAUGUUUUUUUUACGUAGGAUAUCGAUGCUUGUUUAUUCGAGAAGGACGAUGUAAGU”, the “apparent Kd” value by setting is: under setting [3], 0.0366 µM; under setting [4], 0.0324 µM.
With “CUCCUACAUGAGGAUCACCCAUGUCAGGAUAUCUCAGUGGCACCUAAAUUCGCCACCCAGAGAAGGGACGUGCA”, the “apparent Kd” value by setting is: under setting [1], 0.0139 µM; under setting [2], 0.0166 µM.
“CUUGUACUCGGAGGAUAUCGAUAUCAAACAUGAGGAUCACCCAUGUUGAGGAUCACACAUGUAAAUGAGAAGGCUGACGUUGCU”: the “apparent Kd” value worked out at 0.0229 µM under setting [3] and 0.0263 µM under setting [4].
With “UGUUCUAUGUAGAAGGCCCAUAUCUGUAUUUAGGGAGGAUAUACAUGAGGAUCACCCAUGUGUAGAGCUGGUGGACUGGUCAGC”, the “apparent Kd” value by setting is: under setting [1], 0.0136 µM; under setting [2], 0.0389 µM.
As to “GCCAUCGCAUGAGGAUAUGCUCCCGUUUCGGGAGCAGAAGGCAUGUCAUAAGACAUGAGGAUCACCCAUGUAGCUAAGAUGGCA”, the “apparent Kd” value came to 0.31 µM under setting [3] and 0.0121 µM under setting [4].
Take “GUCGGAAACGACAAGUCAGCUCGUGAGGAUAUACAAUAUUAAAAGAUCACAUGAGGAUCACCCAUGUAGAAGGCACGAGCUGAU”: the “apparent Kd” value amounted to 0.0317 µM under setting [1] and 0.442 µM under setting [2].
Taken in the same sequence, the figures for “GACUUGUCAGGAUAUCUUACAUUUGCAUCGUAGUUACCAUUGGAGAAGGGACAUGAGGAUCACCCAUGUUUGGC” were 0.0255 µM and 0.0239 µM.
As for “UAUAGGCUAGGAUAUACAACACUUGGUUCAGAUGUUUGAAGACAUGAGGAUCACCCAUGUAGAAGGAGCAUUCA”, the “apparent Kd” value is 0.0335 µM under setting [1] and 0.0763 µM under setting [2].
Taken in the same sequence, the figures for “AUCAGCUCGUCAGGAUAUACAUCACUGCUUCGGCAGUGUAUCUUAACAACAUGAGGAUCACCCAUGUAGAAGGGACGAGCUGAU” were 0.0176 µM and 0.0245 µM.
Taken in the same sequence, the figures for “AACACGAGAGGUGUUGUCUAAUCACAUGAGGAUCACCCAUGUAAGGAUAUCGCGGCUAUCGGCAUCGAGAAGGUACAGGGUGCA” were 0.165 µM and 0.0589 µM.
As to “ACAUGAGGAUCACCCAUGUGGACAUAGGAUAUUGGUGAUCAGGCGUGUUAUACAGGAUAGGUCUGCGAGAAGGGUGUACGUUGC”, the “apparent Kd” value was 0.588 µM under setting [3] and 0.295 µM under setting [4].
Consider “GCUAUUGAUGUAGGAUAUGAUAUAGAAGCUAUGUCAGAAGGACAUGAGGAUCACCCAUGUCAAUGGAUGGAGAGAAGAAAUGGC”, for which the “apparent Kd” value is, setting by setting: under setting [1], 0.0626 µM; under setting [2], 0.075 µM.
Taken in the same sequence, the figures for “GGAUGACAAAGUCAUCCUAAACGAACAUGAGGAUCACCCAUGUAGGAUAUGCUACUCAAAGAGUAGCAGAAGGACAUGUGCCUU” were 0.0373 µM and 0.26 µM.
Taken in the same sequence, the figures for “AGUAGAUCAGGAUAUACGUAAAUGGUAAUUAUGUAACUUCAACAUGAGGAUCACCCAUGUAGAAGGGAUCUACA” were 0.0146 µM and 0.0151 µM.
Taken in the same sequence, the figures for “AUGUACCGGUGAGGAUAUUUUUAAUAGAGCUUUAUGAUAUACAUGAGGAUCACCCAUGUUACUUUAAAGAAGGCAUCGGAUUAA” were 0.019 µM and 0.014 µM.
“UCCUCACAUGAGGAUCACCCAUGUCAGGAUAUCUGCGAGCAUUGGCCAAGGCCGCUCAGGAGAAGGGACGUCAA”: the “apparent Kd” value under setting [1] was determined as 0.0171 µM and the “apparent Kd” value under setting [2] is 0.0274 µM.
On to “GCGGAACAUGAGGAUCACCCAUGUAUCCCAAAUAUGGACUCACAGGAUAUCCCGAGUUGCCAGUGGGAGAAGGGUGACUCCAGA”, for which the “apparent Kd” value runs as follows: under setting [3], 0.0142 µM; under setting [4], 0.00655 µM.
As for “AUAGAAGUCUAGAAGGACCUAGCUGUAUACCGUCGAGGUAUAUAGCUAGGUAGGAUAUGGGACAUGAGGAUCACCCAUGUGUUG”, the “apparent Kd” value runs as follows: under setting [3], 0.0329 µM; under setting [4], 0.00919 µM.
As for “UGUAGGAGCAGAGGAUAUUACAUGAGGAUCACCCAUGUAUGAACCAAUAGCUGGAAACAGCAAUGUAAGAAGGCUGCUCCGACA”, the “apparent Kd” value under setting [1] came out at 0.0122 µM and the “apparent Kd” value under setting [2] was found to be 0.187 µM.
Turning to “CAUUCUUUUCCGGAGGAUAUGCUACCCUUUACAUGAGGAUCACCCAUGUUACCCUCUUCUUGUCAGUAGAAGGCCGUUUCUUAAC”, the “apparent Kd” value was determined as 0.0274 µM under setting [3] and 0.0251 µM under setting [4].
Regarding “UUUAGUUCAGGAUAUGUAGAUUUUAACAUGAGGAUCACCCAUGUAGAUCCUGAUCCUGCUACAGAAGGAAAGAUUU”, the “apparent Kd” value under setting [1] was 0.0269 µM and the “apparent Kd” value under setting [2] is 0.0255 µM.
For “AUAUUUAUAUAUUUGGCAAGAAUCAGAAGGCGUUACAUGAGGAUCACCCAUGUUUUGUAUAGUAACGAGGAUAUGAUAUGGAAA”, the “apparent Kd” value by setting is: under setting [1], 0.0188 µM; under setting [2], 0.0142 µM.
Taken in the same sequence, the figures for “CAAUUUAUAACAGGAUAUGUAAUACAAUAGUAAAUAGAAGGGUUUUAUACAUGAGGAUCACCCAUGUCAUGUGUCAUAAUUACC” were 0.0364 µM and 0.0295 µM.
Turning to “UUACUAUUACAGAAGGUUAAAUAAUAUAUAAAUGAAGGAUAUGUAACAUGAGGAUCACCCAUGUUUCACCCAUAUGAGGAUCAC”, the “apparent Kd” value under setting [1] was determined as 0.00849 µM and the “apparent Kd” value under setting [2] turned out to be 0.00799 µM.
As for “GGGUACAUCGGAGGAUAUCAUGUAAAUACAUGAGGAUCACCCAUGUCGAUGGAGACAUCGGAGAUUAAGAAGGCCGAUGUACCG”, the “apparent Kd” value came out at 0.801 µM under setting [3] and 0.842 µM under setting [4].
“UACCUGAGGCUUUGCUUUAGGCUUACAUGAGGAUCACCCAUGUAGGAUAUGGUAGGCAAAGCUUACCAGAAGGACAUGGAAAUU”: the “apparent Kd” value came out at 0.019 µM under setting [1] and 0.0666 µM under setting [2].
Turning to “GUAGCAUACCGAGGAUAUCUAACGACAAAGUCGACAUGAGGAUCACCCAUGUGGCGAAAGCCUUGGGAGAAGGCGGAAUGCUAC”, the “apparent Kd” value runs as follows: under setting [3], 0.0162 µM; under setting [4], 0.0126 µM.
In the case of “GGAAAACAUGAGGAUCACCCAUGUGAGGAUAUCGAUGUCCAAGAAAAAGUGCGGGACUCGAGAAGGCACUUGGA”, the “apparent Kd” value by setting is: under setting [1], 0.0589 µM; under setting [2], 0.0368 µM.
Take “AACACAACAUGAAACAUGAGGAUCACCCAUGUUGUUUGUAAUCAGGAUAUGAUCUCAAGAAUGAAUUAGAAGGGAUAUGGAUUU”: the “apparent Kd” value is, setting by setting: under setting [3], 0.0318 µM; under setting [4], 0.0396 µM.
As to “GCCCUUCGAGGAUAUACAUGAGGAUCACCCAUGUCCGGAGUUCCGAGGCGGCCCAUAUGUAGAAGGCGAACUUU”, the “apparent Kd” value runs as follows: under setting [1], 0.0434 µM; under setting [2], 0.067 µM.
Taken in the same sequence, the figures for “UGAUAACAUGUAGGAUAUCCAGCAUUGACCAUCGGAGAAGGACAUGAGGAUCACCCAUGUACCGAUACAAUGGGAUAAUGGAAU” were 0.0155 µM and 0.0172 µM.
On to “ACAUGAGGAUCACCCAUGUACAUGGGUUUAAUUGUUUGUUACUAGGAUAUGUAUUUGAAUUUACAACAGAAGGAGUAUUAAUGU”, for which the “apparent Kd” value runs as follows: under setting [1], 0.985 µM; under setting [2], 0.414 µM.
Taken in the same sequence, the figures for “UGUGCAGAAGGAUAUGCGUAAUGGCCGUGAGGCCUAGAUCUACAUGAGGAUCACCCAUGUAGAAGGUCUGUACU” were 0.0166 µM and 0.0164 µM.
Taken in the same sequence, the figures for “GUGUAGUGAGGAUAUCGUUGUUAGGAGGAGAAGGUAGGAGGCGAGAAGGCACAUGAGGAUCACCCAUGUAUGAG” were 0.0351 µM and 0.0237 µM.
For the sequence “AAGACUAGAGGAUAUACAUGAGGAUCACCCAUGUAACUGUCAGGAGACUGACGGAGAUGUAGAAGGCUAGUCAA”, the “apparent Kd” value under setting [1] worked out at 0.017 µM and the “apparent Kd” value under setting [2] worked out at 0.0341 µM.
Consider “CGGGCGCGAGGAUAUACAUGAGGAUCACCCAUGUAGUGGGUUUGUUUCGGGCUUGCGUGUAGAAGGUGUGUUUG”, for which the “apparent Kd” value came to 0.217 µM under setting [1] and 0.172 µM under setting [2].
